Assay results as given in ChEMBL document CHEMBL3286317, “Synthesis and biological evaluation of a unique heparin mimetic hexasaccharide for structure-activity relationship studies” (J Med Chem, 2014).
Activity calls are given as the source filed them. The calls are words filed in the database; no cut-off is given here.

Key:
[1] = target: Stromal cell-derived factor 1 (Homo sapiens, UniProt P48061); assay: Binding affinity to human recombinant CXCL12 by surface plasmon resonance assay
How it was run: (§1)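 Biotinylated low-molecular-weight heparin was captured on a neutravidin surface. Protein at varying concentrations was mixed with a hexasaccharide dilution series and injected. Free protein was read from a quadratic slope-vs-concentration standard curve. KD = [P_free][H_total]/[P_bound], averaged over three hexasaccharide concentrations.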

[2] = target: T1, Heparanase (Homo sapiens) (UniProt Q9Y251); assay: Inhibition of recombinant heparanase (unknown origin) using biotin-cryptate-labeled heparan sulfate as substrate at 8.3 mg/ml preincubated for 15 mins prior to substrate challenge by TR-FRET assay
T1 sequence (whole entry): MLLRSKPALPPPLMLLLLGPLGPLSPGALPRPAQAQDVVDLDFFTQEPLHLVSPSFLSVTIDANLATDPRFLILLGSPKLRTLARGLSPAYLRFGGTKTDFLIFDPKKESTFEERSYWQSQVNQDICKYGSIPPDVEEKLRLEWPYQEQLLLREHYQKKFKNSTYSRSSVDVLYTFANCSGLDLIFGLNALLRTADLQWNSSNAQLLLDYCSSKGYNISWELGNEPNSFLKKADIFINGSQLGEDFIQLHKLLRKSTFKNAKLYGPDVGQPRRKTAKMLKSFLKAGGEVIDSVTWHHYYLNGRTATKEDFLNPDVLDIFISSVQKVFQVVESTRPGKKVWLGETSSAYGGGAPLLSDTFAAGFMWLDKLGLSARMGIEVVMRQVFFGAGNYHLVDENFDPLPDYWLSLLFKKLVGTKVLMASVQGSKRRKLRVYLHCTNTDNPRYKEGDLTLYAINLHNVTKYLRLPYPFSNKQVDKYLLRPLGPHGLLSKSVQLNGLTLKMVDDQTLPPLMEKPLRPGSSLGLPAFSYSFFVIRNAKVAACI
How it was run: (§2)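 Recombinant heparanase was preincubated with compound at various concentrations for 15 min at 37 °C. It was then added to biotin-cryptate-labeled heparan sulfate substrate with streptavidin-XL665 for 1 h at 37 °C. Read-out was TR-FRET between europium cryptate and XL665.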

[3] = target: T1, Heparanase (Homo sapiens); assay: Inhibition of recombinant heparanase (unknown origin) using biotin-cryptate-labeled heparan sulfate as substrate at 0.03 to 8 mg/ml preincubated for 15 mins prior to substrate challenge by TR-FRET assay; how it was run: as §2
[4] = target: Fibroblast growth factor 2 (Homo sapiens, UniProt P09038); assay: Binding affinity to human recombinant FGF2 by surface plasmon resonance assay; how it was run: as §1
Chain of Fibroblast growth factor 2 (P09038 143-288 limits assumed): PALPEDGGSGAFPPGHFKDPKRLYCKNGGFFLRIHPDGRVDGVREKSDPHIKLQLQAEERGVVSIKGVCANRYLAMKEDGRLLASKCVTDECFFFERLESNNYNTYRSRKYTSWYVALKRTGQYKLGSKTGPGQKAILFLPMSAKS

Interferon gamma = target: T2, Interferon gamma (Homo sapiens, UniProt P01579); assay: Binding affinity to human recombinant IFN-gamma by surface plasmon resonance assay; how it was run: as §1
T2 sequence (P01579 whole entry): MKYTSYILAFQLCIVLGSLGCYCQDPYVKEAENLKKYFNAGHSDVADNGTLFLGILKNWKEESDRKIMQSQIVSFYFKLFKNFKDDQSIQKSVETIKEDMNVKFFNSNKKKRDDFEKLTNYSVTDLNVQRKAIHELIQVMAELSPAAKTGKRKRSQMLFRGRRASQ

[5] = Binding affinity to human recombinant IL-23 by surface plasmon resonance assay; how it was run: as §1
[6] = target: T3, Secreted frizzled-related protein 1 (Homo sapiens, UniProt Q8N474); assay: Binding affinity to human recombinant sFRP1 by surface plasmon resonance assay; how it was run: as §1
T3 sequence (Q8N474 whole entry): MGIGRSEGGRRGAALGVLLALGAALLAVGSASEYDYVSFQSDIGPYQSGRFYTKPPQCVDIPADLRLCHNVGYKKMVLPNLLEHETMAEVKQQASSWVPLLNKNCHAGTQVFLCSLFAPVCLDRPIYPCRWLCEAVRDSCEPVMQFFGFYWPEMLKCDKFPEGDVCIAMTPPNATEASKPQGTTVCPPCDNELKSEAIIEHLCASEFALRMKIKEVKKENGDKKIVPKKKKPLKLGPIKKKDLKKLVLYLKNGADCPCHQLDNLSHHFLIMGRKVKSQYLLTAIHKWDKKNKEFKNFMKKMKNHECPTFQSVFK

[7] = target: Fibroblast growth factor 1 (Homo sapiens, UniProt P05230); assay: Binding affinity to human recombinant FGF1 by surface plasmon resonance assay; how it was run: as §1
Chain of Fibroblast growth factor 1 (P05230 whole entry): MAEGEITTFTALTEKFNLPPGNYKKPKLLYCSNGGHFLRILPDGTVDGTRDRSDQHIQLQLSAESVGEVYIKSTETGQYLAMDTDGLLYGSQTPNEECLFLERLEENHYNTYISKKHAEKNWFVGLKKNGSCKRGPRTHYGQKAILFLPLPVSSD

[8] = target: T1, Heparanase (Homo sapiens); assay: Inhibition of recombinant heparanase (unknown origin) using biotin-cryptate-labeled heparan sulfate as substrate at 4.2 mg/ml preincubated for 15 mins prior to substrate challenge by TR-FRET assay; how it was run: as §2
Platelet factor 4 = target: T4, Platelet factor 4 (Homo sapiens, UniProt P02776); assay: Binding affinity to human recombinant CXCL4 by surface plasmon resonance assay; how it was run: as §1
T4 sequence (P02776 whole entry): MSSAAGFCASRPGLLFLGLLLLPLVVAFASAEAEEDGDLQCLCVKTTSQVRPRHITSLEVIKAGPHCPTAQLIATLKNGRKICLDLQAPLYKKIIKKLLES

Protein Wnt-3a = Protein Wnt-3a (Homo sapiens, UniProt P56704); assay: Binding affinity to human recombinant WNT3A by surface plasmon resonance assay; how it was run: as §1
Chain of Protein Wnt-3a (P56704 whole entry): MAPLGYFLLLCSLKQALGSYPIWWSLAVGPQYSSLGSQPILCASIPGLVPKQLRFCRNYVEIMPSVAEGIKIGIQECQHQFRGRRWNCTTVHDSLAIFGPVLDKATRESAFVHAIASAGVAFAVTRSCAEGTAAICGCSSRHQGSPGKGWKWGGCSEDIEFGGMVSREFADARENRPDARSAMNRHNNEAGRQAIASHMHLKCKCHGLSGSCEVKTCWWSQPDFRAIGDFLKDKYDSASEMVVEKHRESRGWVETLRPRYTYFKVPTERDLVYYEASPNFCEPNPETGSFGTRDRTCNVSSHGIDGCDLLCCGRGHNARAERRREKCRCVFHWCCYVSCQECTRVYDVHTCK

C-C motif chemokine 2 = C-C motif chemokine 2 (Homo sapiens, UniProt P13500); assay: Binding affinity to human recombinant CCL2 by surface plasmon resonance assay; how it was run: as §1
Chain of C-C motif chemokine 2 (P13500 whole entry): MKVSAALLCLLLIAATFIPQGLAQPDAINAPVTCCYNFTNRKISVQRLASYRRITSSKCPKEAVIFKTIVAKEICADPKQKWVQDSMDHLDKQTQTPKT

Chain of Stromal cell-derived factor 1 (P48061 whole entry): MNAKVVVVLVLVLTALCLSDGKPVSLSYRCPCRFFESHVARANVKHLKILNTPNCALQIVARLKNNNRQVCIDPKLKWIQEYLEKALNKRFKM

Kd [1] [µM]	Imax [2] [%]	inhibition [3]	Kd [4] [µM]	Kd (Interferon gamma) [µM]	Kd [5] [µM]	Kd [6] [µM]	Kd [7] [µM]	Imax [8] [%]	Kd (Platelet factor 4) [µM]	Kd (Protein Wnt-3a) [µM]	Kd (C-C motif chemokine 2) [µM]	Structure (SMILES)
77	30.7	Active	25000	–	–	–	–	–	–	–	–	CCCCCO[C@H]1O[C@H](COS(=O)(=O)O)[C@@H](O[C@@H]2O[C@@H](C(=O)O)[C@@H](O[C@H]3O[C@H](COS(=O)(=O)O)[C@@H](O[C@@H]4O[C@@H](C(=O)O)[C@@H](O[C@H]5O[C@H](COS(=O)(=O)O)[C@@H](O[C@@H]6O[C@@H](C(=O)O)[C@@H](O)[C@H](O)[C@H]6OS(=O)(=O)O)[C@H](O)[C@H]5NC(C)=O)[C@H](O)[C@H]4OS(=O)(=O)O)[C@H](O)[C@H]3NC(C)=O)[C@H](O)[C@H]2OS(=O)(=O)O)[C@H](O)[C@H]1NC(C)=O
–	–	Active	1	10	7	9	8	–	–	–	–	NCCCCCO[C@H]1O[C@H](CO)[C@@H](O[C@@H]2O[C@@H](C(=O)O)[C@@H](O[C@H]3O[C@H](CO)[C@@H](O[C@@H]4O[C@@H](C(=O)O)[C@@H](O[C@H]5O[C@H](CO)[C@@H](O[C@@H]6O[C@@H](C(=O)O)[C@@H](O)[C@H](O)[C@H]6OS(=O)(=O)O)[C@H](O)[C@H]5NS(=O)(=O)O)[C@H](O)[C@H]4OS(=O)(=O)O)[C@H](O)[C@H]3NS(=O)(=O)O)[C@H](O)[C@H]2OS(=O)(=O)O)[C@H](O)[C@H]1NS(=O)(=O)O
24	–	–	25000	7	4	–	–	47.2	3	18	61	CCCCCO[C@H]1O[C@H](COS(=O)(=O)O)[C@@H](O[C@@H]2O[C@@H](C(=O)O)[C@@H](O[C@H]3O[C@H](COS(=O)(=O)O)[C@@H](O[C@@H]4O[C@@H](C(=O)O)[C@@H](O[C@H]5O[C@H](COS(=O)(=O)O)[C@@H](O[C@@H]6O[C@@H](C(=O)O)[C@@H](O)[C@H](O)[C@H]6OS(=O)(=O)O)[C@H](O)[C@H]5NC(C)=O)[C@H](O)[C@H]4OS(=O)(=O)O)[C@H](O)[C@H]3NS(=O)(=O)O)[C@H](O)[C@H]2O)[C@H](O)[C@H]1NC(C)=O
